bovine MsrA act: bovine methionine sulfoxide reductase A activation. purified bovine MsrA, absorbance read-out. hit rate 0.3% among 360,000. activation, % at 10.6 µM; in the data active = activation above about 7.5%;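 note: 0% = vehicle and 100% = reference activator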
procasp7 counter: counter-screen for procaspase-3 activators: activators of human procaspase-7. P55210. recombinant procaspase-7, Ac-DEVD-pNA absorbance 405 nm; D23A/D198A/D206A triple mutant, cannot self-cleave; scale: DMSO 0, 5 µM enzyme 100. activation, % at 8.5 µM. hit rate 0.093% among 330,000. AID 463210;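 active = percent activation above the screen-wide mean plus 3 SD, cut at about 25% in these data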
Target sequence (P55210 whole entry D23A/D198A/D206A): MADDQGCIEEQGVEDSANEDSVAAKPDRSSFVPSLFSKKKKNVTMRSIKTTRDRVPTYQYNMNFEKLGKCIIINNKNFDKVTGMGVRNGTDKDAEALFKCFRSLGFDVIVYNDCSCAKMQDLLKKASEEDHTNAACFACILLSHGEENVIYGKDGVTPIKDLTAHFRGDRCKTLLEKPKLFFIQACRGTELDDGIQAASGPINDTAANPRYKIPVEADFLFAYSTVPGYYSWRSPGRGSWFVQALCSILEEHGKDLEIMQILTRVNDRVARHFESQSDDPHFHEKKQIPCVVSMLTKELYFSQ
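Assay system: Uncleavable procaspase-7 mutant enzyme; Input: 2 µM procaspase-7 mutant as dispensed; Also added: DEVD-pNA substrate; Medium: Zinc-free HEPES pH 7.4 with 300 mM NaCl, 0.01% Triton X-100; Timing: 1 h compound preincubation, 2 h substrate cleavage, 25 °C; Measured by: Epi-absorbance of released pNA at 405 nm, two timepoints.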
MsrA inhibitor: bovine MsrA inhibition | purified bovine MsrA, absorbance read-out | inhibition, % at 15.5 µM | hit rate 0.75% among 360,000 | AID 651718;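 note: 0% = vehicle wells with enzyme and 100% = reference inhibitor wells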
procasp3 activ: activators of human procaspase-3; hit rate 0.11% among 330,000; AID 463141; activation, % at 8.5 µM; recombinant procaspase-3 D3A, Ac-DEVD-pNA absorbance 405 nm;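 active = activation above the mean of all tested compounds plus 3 SD, cut at about 21% in these data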;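 note: 0% = DMSO alone and 100% = DMSO wells spiked with extra 5 µM PC-3 D3A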
Target sequence (P42574 whole entry D9A/D28A/D175A): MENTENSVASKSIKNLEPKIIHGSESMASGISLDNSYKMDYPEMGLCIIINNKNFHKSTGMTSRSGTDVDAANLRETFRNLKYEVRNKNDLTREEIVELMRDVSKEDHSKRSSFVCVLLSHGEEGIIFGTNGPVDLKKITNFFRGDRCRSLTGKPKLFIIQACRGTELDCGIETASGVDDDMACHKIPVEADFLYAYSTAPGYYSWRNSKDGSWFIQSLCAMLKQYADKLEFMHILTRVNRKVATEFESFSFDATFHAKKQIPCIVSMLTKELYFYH
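System: Procaspase-3 D3A mutant. Medium: Zinc-free 300 mM NaCl, 50 mM HEPES, 0.01% Triton X-100. Schedule: 1 h preincubation plus 2 h reaction at 25 °C. Measured by: 405 nm absorbance of p-nitroaniline, reads at 0 and 120 min. Read-out: percent activation relative to control range.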
MsrA conf: bovine MsrA inhibition, confirmed; shares compounds with MsrA inhibitor; purified bovine MsrA, absorbance read-out; inhibition, % at 15.5 µM; hit rate 41% among 2,300;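 note: coupled to thioredoxin reductase with NADPH and selenocystamine and DMSO as substrate; 0% = vehicle only and 100% = full effect of reference inhibitor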
* marks the source's active call; other numbers are inactive results. Sampled rows, rich in hits. Any-hit rate of the full collection: about 1.2%. Cut-off read from the data, not from the text of the source, unless noted: active = inhibition above about 4.5%; inactive = the rest.

What do the screens show for `COC(=O)[C@]12CCCCC=C1N(CCc1ccc(OC)c(OC)c1)C(=O)[C@H](CC(=O)NCCc1ccccc1OC)C2`?
MsrA inhibitor: 0

Results for NS(=O)(=O)c1ccc(N/N=C/c2cn(-c3ccccc3)nc2-c2cccs2)c([N+](=O)[O-])c1 ?
bovine MsrA act: -9; procasp7 counter: 7; MsrA inhibitor: 2; procasp3 activ: 1

How did Cc1cc2n(c(=O)c1C#N)CCCN2c1cccc(Cl)c1 do in these assays?
bovine MsrA act: -5; procasp7 counter: -6; MsrA inhibitor: 6.9*; procasp3 activ: -4; MsrA conf: 5.5*

What do the screens show for `CCCCCCC12C(=Cc3cc(C)ccc31)c1ccccc1C(CC(=O)NCc1ccccc1)N2C(=O)OC` (stereo not given)?
MsrA inhibitor: 1

Results for COc1c(O)ccc(/C=N\NC(=O)c2ccc3c(c2)OCO3)c1[N+](=O)[O-] ?
bovine MsrA act: -4; procasp7 counter: 3; MsrA inhibitor: 8.1*; procasp3 activ: 7; MsrA conf: 4.9*

Results for O=C(N/N=C/C(Cl)=C/c1ccccc1)c1ccco1 ?
bovine MsrA act: -7; procasp7 counter: 0; MsrA inhibitor: 8.5*; procasp3 activ: 3; MsrA conf: 6.6*

Results for Cc1c(/C=N/Nc2ccc(F)cc2)c(O)n(C)c(=O)c1C#N ?
bovine MsrA act: -15; procasp7 counter: -7; MsrA inhibitor: 6.4*; procasp3 activ: 3; MsrA conf: 6.7*

Results for Cc1cc2c(c(=O)o1)[C@@]1(C(=O)N(C)c3ccccc31)C1=C(CC(C)(C)CC1=O)O2 ?
MsrA inhibitor: 0

How did N#Cc1ccc(S(=O)(=O)N2CCCc3nc(-c4ccccc4)ccc32)cc1 do in these assays?
MsrA inhibitor: -1

What do the screens show for `O=C(O)c1ccc(Nc2nc(-c3ccccc3)nc3ccccc23)cc1`?
bovine MsrA act: -4; procasp7 counter: 5; MsrA inhibitor: 6.0*; procasp3 activ: 3; MsrA conf: 3

How did CC(C)Oc1ccc(/C=N/NC(N)=S)cc1 do in these assays?
bovine MsrA act: -3; procasp7 counter: -5; MsrA inhibitor: 4.8*; procasp3 activ: -13; MsrA conf: 2

How did Cc1cc(C)nc(N/N=C/c2ccco2)n1 do in these assays?
bovine MsrA act: -3; procasp7 counter: -3; MsrA inhibitor: 4; procasp3 activ: 3

What do the screens show for `Cc1ccsc1/C=N/Nc1nc2ccccc2[nH]1`?
bovine MsrA act: -6; MsrA inhibitor: 4.8*; MsrA conf: 3

Results for COc1cc(/C=N/NC(=O)c2cc[n+]([O-])cc2)ccc1O ?
bovine MsrA act: -1; procasp7 counter: 0; MsrA inhibitor: 7.5*; procasp3 activ: -3; MsrA conf: 5.2*

What do the screens show for `O=C(Cc1c(O)c2ccccc2[nH]c1=O)NC1CCCCCC1`?
bovine MsrA act: 0; procasp7 counter: -4; MsrA inhibitor: -1; procasp3 activ: -1

What do the screens show for `c1coc(-c2nc3c4ccccc4ccn3c2Cc2ccsc2)c1`?
MsrA inhibitor: 0

Results for CC(C)CC(=O)c1c(O)cc(O)c2c1OC1=C(C(=O)C(C)(C)C(=O)C1(C)C)C2CC(C)C (stereo not given) ?
MsrA inhibitor: 0

What do the screens show for `Cc1csc2ncc(C(=O)N3c4ccccc4CC3C)c(=O)n12` (stereo not given)?
bovine MsrA act: -14; procasp7 counter: -8; MsrA inhibitor: 6.4*; procasp3 activ: -1; MsrA conf: 2

How did CCNC(=S)N/N=C/c1cccs1 do in these assays?
bovine MsrA act: -4; procasp7 counter: -6; MsrA inhibitor: 5.5*; procasp3 activ: 0; MsrA conf: 3

What do the screens show for `O=c1c2ccccc2nc(/C=C/c2c[nH]c3ccccc23)n1CCO`?
bovine MsrA act: -1; procasp7 counter: 4; MsrA inhibitor: 5.0*; procasp3 activ: 4; MsrA conf: 3

Results for O=C(NCc1ccc(Cl)cc1)c1cc(-c2ccco2)on1 ?
bovine MsrA act: -3; procasp7 counter: 4; MsrA inhibitor: 2; procasp3 activ: 0

How did O=C(Nc1ccccc1F)C(=Cc1sc(N2CCOCC2)nc1-c1ccccc1)C(=O)Nc1ccccc1F do in these assays?
bovine MsrA act: -6; procasp7 counter: -5; MsrA inhibitor: 4.8*; procasp3 activ: -10; MsrA conf: 4

What do the screens show for `CCCCCCCCN1C(=O)[C@@H](CC(=O)NCCC(C)C)C[C@@]2(C(=O)OC)C1=C[C@H](C(C)(C)C)O[C@@H]2C`?
MsrA inhibitor: -1

Results for O=C(NCC1CCCO1)C(=O)N/N=C/c1cc(Cl)ccc1O (stereo not given) ?
bovine MsrA act: -1; procasp7 counter: -11; MsrA inhibitor: 1; procasp3 activ: 4

How did Cc1nc(-c2ccccc2)[nH]c(=O)c1Oc1ccc(Cl)cc1Cl do in these assays?
bovine MsrA act: -1; procasp7 counter: -8; MsrA inhibitor: 1; procasp3 activ: 2

How did COC(=O)c1cc2c(c3c4cc(F)ccc4n(S(=O)(=O)c4cccc(C)c4)c13)C(=O)N(Cc1ccccc1OC)C2 do in these assays?
MsrA inhibitor: 0

Results for NS(=O)(=O)c1ccc(N/N=C/c2cn(-c3ccccc3)nc2-c2cccs2)cc1 ?
bovine MsrA act: -4; procasp7 counter: -5; MsrA inhibitor: 7.0*; procasp3 activ: -6; MsrA conf: 2

How did Cc1nn(C)c(C)c1/C=C/C(=O)c1ccc(Cl)cc1Cl do in these assays?
bovine MsrA act: -7; procasp7 counter: -6; MsrA inhibitor: 6.4*; procasp3 activ: 4; MsrA conf: 3

How did O=C(O)c1ccc(N/N=C/c2cccc3nccnc23)cc1 do in these assays?
bovine MsrA act: -8; procasp7 counter: -1; MsrA inhibitor: 5.3*; procasp3 activ: 1; MsrA conf: 4

Results for CCN(C(=O)COC(=O)c1cc([N+](=O)[O-])ccc1N1CCOCC1)c1ccccc1 ?
bovine MsrA act: -1; procasp7 counter: -17; MsrA inhibitor: 9.8*; procasp3 activ: -8; MsrA conf: 5.5*

Results for CCOc1cc(S(=O)(=O)N(CC)CC)c(OCC)cc1-n1cnnn1 ?
bovine MsrA act: -8; procasp7 counter: 1; MsrA inhibitor: 25*; procasp3 activ: 4; MsrA conf: 23*

How did Cc1cc2nc(-c3ccc(SCC(=O)NC(C)C)nc3)[nH]c2cc1C do in these assays?
procasp7 counter: 6; procasp3 activ: 5

Results for COC(=O)C1=C(C)N(Cc2ccc(F)cc2)C(=S)NC1c1cccc(OC)c1 (stereo not given) ?
MsrA inhibitor: 0

How did O=C(N/N=C/C(Cl)=C/c1ccc([N+](=O)[O-])cc1)C(=O)Nc1ccccc1C(=O)O do in these assays?
bovine MsrA act: -4; procasp7 counter: -11; MsrA inhibitor: 7.5*; procasp3 activ: -8; MsrA conf: 3

How did COCc1cc(N2CCNC[C@@H]2C)ccc1N1CCN(Cc2ccccc2)[C@H](C)C1 do in these assays?
MsrA inhibitor: 1

Bioassay records (PubChem BioAssay)
